# Assay results taken from ChEMBL document CHEMBL4396883, “Discovery of CDK5 Inhibitors through Structure-Guided Approach” (ACS Med Chem Lett, 2019).
# The source made the active and inactive calls. No cut-off for these calls is given here.
# Legend:
# [1] = target: Cyclin-dependent kinase 5 (Homo sapiens) (UniProt Q00535); assay: Inhibition of CDK5 in human MV4-11 cells assessed as increase in p27KIP1 level at 5 to 10 uM measured after 24 hrs incubation by Western blot analysis; type: cell-based
# Procedure, shortened: (§1)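 Cells treated for 24 h; lysates immunoblotted for pAkt (S473), pRB (S780), cyclin D1, p27KIP1, and cleaved caspase 3 and 7 (MOLM-13); at least two independent repeats.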
# [2] = target: Cyclin-dependent kinase 5 (Homo sapiens) (UniProt Q00535); assay: Inhibition of CDK5 in human MOLM13 cells assessed as increase in p27KIP1 level at 5 to 10 uM measured after 24 hrs incubation by Western blot analysis; type: cell-based; procedure, shortened: as §1
# [3] = target: Cyclin-dependent kinase 5 (Homo sapiens) (UniProt Q00535); assay: Inhibition of CDK5 in human MV4-11 cells assessed as decrease in cyclin D1 level at 5 to 10 uM measured after 24 hrs incubation by Western blot analysis; type: cell-based; procedure, shortened: as §1
# [4] = target: Cyclin-dependent kinase 5 (Homo sapiens) (UniProt Q00535); assay: Inhibition of CDK5 in human MOLM13 cells assessed as decrease in cyclin D1 level at 5 to 10 uM measured after 24 hrs incubation by Western blot analysis; type: cell-based; procedure, shortened: as §1
# [5] = target: CDK2/Cyclin A2 (Homo sapiens) (UniProt P24941+P20248); assay: Inhibition of recombinant full length N-terminal GST tagged human CDK2/CyclinA expressed in baculovirus infected sf9 cells using histone H1 as substrate at 10 uM measured after 30 mins in presence of ATP by ADP-Glo kinase assay relative to control
# [6] = target: Cyclin-dependent kinase 5/CDK5 activator 1 (Homo sapiens, UniProt Q00535+Q15078); assay: Inhibition of recombinant full length N-terminal GST tagged human CDK5/p25 expressed in baculovirus infected sf9 cells using histone H1 as substrate at 10 uM measured after 60 mins in presence of ATP by ADP-Glo kinase assay relative to control
# CDK2/Cyclin A2 = CDK2/Cyclin A2 (Homo sapiens, UniProt P24941); assay: Inhibition of recombinant full length N-terminal GST tagged human CDK2/CyclinA expressed in baculovirus infected sf9 cells using histone H1 as substrate measured after 30 mins in presence of ATP by ADP-Glo kinase assay
# Procedure, shortened: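 CDK2/cyclin A kinase inhibition; Ki values from the average of at least two experiments.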
# [7] = target: Cyclin-dependent kinase 1/cyclin B1 (Homo sapiens, UniProt P06493); assay: Inhibition of CDK1/CyclinB1 (unknown origin) using histone H1 (GGGPATPKKAKKL) as substrate incubated for 80 mins in presence of ATP by ADP-Glo kinase assay; type: protein-complex assay
# [8] = target: Cyclin-dependent kinase 4/cyclin D1 (Homo sapiens, UniProt P11802); assay: Inhibition of human recombinant N-terminal GST-tagged CDK4 (S4-E303 residues)/Cyclin D1 (Q4-I295 residues) expressed in sf9 cells using RB-CTF as substrate incubated for 90 mins in presence of ATP by ADP-Glo kinase assay
# CDK6/cyclin D3 = CDK6/cyclin D3 (Homo sapiens, UniProt Q00534); assay: Inhibition of human recombinant N-terminal GST-tagged CDK6 (M1-A326 residues) and His6 tagged Cyclin D3 (M1-L292 residues) expressed in sf9 cells using histone H1 (GGGPATPKKAKKL) as substrate incubated for 60 mins in presence of ATP by ADP-Glo kinase assay
# CDK9/cyclin T1 = CDK9/cyclin T1 (Homo sapiens, UniProt P50750); assay: Inhibition of human recombinant full length N-terminal GST His6 fused CDK9 (M1 to F372 residues/ N-terminal His6 tagged Cyclin T1 (M1 to K726 residues) expressed in sf9 cells using RBER-IRStide as substrate incubated for 90 mins in presence of ATP by ADP-Glo kinase assay
# [9] = target: Cyclin-dependent kinase 2/cyclin E1 (Homo sapiens, UniProt P24941); assay: Inhibition of CDK2/Cyclin E (unknown origin) incubated for 30 to 120 mins in presence of ATP by ADP-Glo kinase assay; type: protein-complex assay
# CDK7/Cyclin H/MNAT1 = CDK7/Cyclin H/MNAT1 (Homo sapiens, UniProt P50613); assay: Inhibition of CDK7/cyclinH/MAT1 (unknown origin) using RBER-IRStide as substrate incubated for 120 mins in presence of ATP by ADP-Glo kinase assay; type: protein-complex assay
# MV4-11 = assay: Antiproliferative activity against human MV4-11 cells assessed as growth inhibition measured after 72 hrs by resazurin assay; type: functional; details: MV4-11, 72 h
# Procedure, shortened: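 Leukemia cells exposed to compound for 72 h; viability read by resazurin reduction. GI50 (concentration giving 50% inhibition of proliferation) reported as mean ± SD of three independent experiments.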
# MOLM-13 [10] = assay: Induction of apoptosis in human MOLM13 cells assessed as early apoptotic cells at 2.5 uM measured after 24 hrs by Annexin V-FITC/PI staining based flow cytometry (reference value: 3.38%); type: functional
# MOLM-13 [11] = assay: Induction of apoptosis in human MOLM13 cells assessed as late apoptotic cells at 2.5 uM measured after 24 hrs by Annexin V-FITC/PI staining based flow cytometry (reference value: 1.94%); type: functional
# MOLM-13 [12] = assay: Induction of apoptosis in human MOLM13 cells assessed as early apoptotic cells at 10 uM measured after 24 hrs by Annexin V-FITC/PI staining based flow cytometry (reference value: 3.38%); type: functional
# MOLM-13 [13] = assay: Induction of apoptosis in human MOLM13 cells assessed as late apoptotic cells at 10 uM measured after 24 hrs by Annexin V-FITC/PI staining based flow cytometry (reference value: 1.94%); type: functional
# [14] = target: Cyclin-dependent kinase 5 (Homo sapiens) (UniProt Q00535); assay: Inhibition of CDK5 in human MOLM13 cells assessed as increase in caspase3/7 activity at 2.5 to 10 uM measured after 24 hrs by caspase-3/7 glo assay; type: cell-based
# Procedure, shortened: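 MOLM-13 cells treated 24 h; caspase-3/7 activity measured with […]; at least two independent experiments, values given as mean.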
# [15] = target: Cyclin-dependent kinase 5 (Homo sapiens) (UniProt Q00535); assay: Inhibition of CDK5 in human MOLM13 cells assessed as decrease in phosphorylated Akt protein level at 5 to 10 uM measured after 24 hrs incubation by Western blot analysis; type: cell-based; procedure, shortened: as §1
# [16] = target: Cyclin-dependent kinase 5 (Homo sapiens) (UniProt Q00535); assay: Inhibition of CDK5 in human MV4-11 cells assessed as decrease in phosphorylated RB protein level at 5 to 10 uM measured after 24 hrs incubation by Western blot analysis; type: cell-based; procedure, shortened: as §1
# [17] = target: Cyclin-dependent kinase 5 (Homo sapiens) (UniProt Q00535); assay: Inhibition of CDK5 in human MV4-11 cells assessed as decrease in FAK phosphorylation at S732 measured after 24 hrs by Western blot analysis; type: cell-based
# Procedure, shortened: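 MV4-11 AML cells incubated 24 h with compound across a concentration series; cellular CDK5 activity followed by Western blot of FAK phosphorylation at Ser732.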
# [18] = target: Cyclin-dependent kinase 5 (Homo sapiens) (UniProt Q00535); assay: Inhibition of CDK5 in human MOLM13 cells assessed as decrease in p21CIP1 level at 5 to 10 uM measured after 24 hrs by western blot analysis; type: cell-based
# [19] = target: Cyclin-dependent kinase 5 (Homo sapiens) (UniProt Q00535); assay: Inhibition of CDK5 in human MV4-11 cells assessed as FAK phosphorylation at S732 at 5 to 10 uM measured after 24 hrs by Western blot analysis
# MOLM-13 (Homo sapiens) = assay: Cell cycle arrest in human MOLM-13 cells assessed as accumulation at sub G1 phase at 10 uM measured after 24 hrs by propidium iodide staining based flow cytometry analysis
# Chain of Cyclin-dependent kinase 5 (Homo sapiens) (Q00535 whole entry, looked up): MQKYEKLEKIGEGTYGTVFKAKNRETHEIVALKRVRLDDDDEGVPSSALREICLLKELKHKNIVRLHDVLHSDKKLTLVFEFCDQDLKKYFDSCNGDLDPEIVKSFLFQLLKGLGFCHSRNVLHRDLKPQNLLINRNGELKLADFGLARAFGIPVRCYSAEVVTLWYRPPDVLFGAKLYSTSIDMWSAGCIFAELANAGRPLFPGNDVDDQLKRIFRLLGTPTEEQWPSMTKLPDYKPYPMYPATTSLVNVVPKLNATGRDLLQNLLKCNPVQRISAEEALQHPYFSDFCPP
# Chain of CDK9/cyclin T1 (O60563 whole entry, the tested form may be a part): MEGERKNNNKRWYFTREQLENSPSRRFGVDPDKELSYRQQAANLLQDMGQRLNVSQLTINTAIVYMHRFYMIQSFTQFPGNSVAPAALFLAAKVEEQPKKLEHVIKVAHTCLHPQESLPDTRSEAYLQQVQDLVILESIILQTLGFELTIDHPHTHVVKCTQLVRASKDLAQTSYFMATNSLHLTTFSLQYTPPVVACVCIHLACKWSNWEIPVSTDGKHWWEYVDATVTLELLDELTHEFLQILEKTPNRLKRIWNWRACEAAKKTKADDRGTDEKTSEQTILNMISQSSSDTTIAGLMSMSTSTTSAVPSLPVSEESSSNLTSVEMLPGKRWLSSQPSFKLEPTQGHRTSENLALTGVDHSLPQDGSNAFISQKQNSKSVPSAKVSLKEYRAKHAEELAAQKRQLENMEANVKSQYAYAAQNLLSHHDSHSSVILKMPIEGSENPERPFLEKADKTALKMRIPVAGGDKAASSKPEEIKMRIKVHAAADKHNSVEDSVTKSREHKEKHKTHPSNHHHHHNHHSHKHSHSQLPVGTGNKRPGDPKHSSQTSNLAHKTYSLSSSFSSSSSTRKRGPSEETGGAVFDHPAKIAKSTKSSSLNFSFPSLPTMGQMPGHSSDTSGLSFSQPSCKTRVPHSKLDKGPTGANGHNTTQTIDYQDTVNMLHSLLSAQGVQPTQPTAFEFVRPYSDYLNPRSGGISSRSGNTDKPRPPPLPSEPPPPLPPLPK
# Chain of CDK9/cyclin T1 (P50750 whole entry, the tested form may be a part): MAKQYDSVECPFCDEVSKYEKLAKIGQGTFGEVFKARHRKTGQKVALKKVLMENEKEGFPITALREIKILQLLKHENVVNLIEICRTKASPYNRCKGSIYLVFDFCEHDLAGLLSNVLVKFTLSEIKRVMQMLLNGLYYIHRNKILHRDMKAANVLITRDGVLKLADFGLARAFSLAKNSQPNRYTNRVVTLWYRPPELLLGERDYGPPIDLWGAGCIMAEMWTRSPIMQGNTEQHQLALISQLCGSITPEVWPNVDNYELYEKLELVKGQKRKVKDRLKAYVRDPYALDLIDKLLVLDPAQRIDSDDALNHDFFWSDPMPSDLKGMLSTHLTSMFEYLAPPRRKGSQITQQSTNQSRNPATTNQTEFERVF
# Chain of Cyclin-dependent kinase 5/CDK5 activator 1 (Q00535 whole entry): as the sequence (Q00535 whole entry, looked up) above
# Chain of Cyclin-dependent kinase 5/CDK5 activator 1 (Q15078 99-307 partner limits assumed): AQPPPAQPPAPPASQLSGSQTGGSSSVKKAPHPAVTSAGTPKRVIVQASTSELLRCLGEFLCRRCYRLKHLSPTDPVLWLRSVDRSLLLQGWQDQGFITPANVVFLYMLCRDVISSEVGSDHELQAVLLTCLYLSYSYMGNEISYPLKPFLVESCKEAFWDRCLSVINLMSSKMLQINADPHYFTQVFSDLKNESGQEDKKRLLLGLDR
# Chain of Cyclin-dependent kinase 1/cyclin B1 (P06493 whole entry, the tested form may be a part): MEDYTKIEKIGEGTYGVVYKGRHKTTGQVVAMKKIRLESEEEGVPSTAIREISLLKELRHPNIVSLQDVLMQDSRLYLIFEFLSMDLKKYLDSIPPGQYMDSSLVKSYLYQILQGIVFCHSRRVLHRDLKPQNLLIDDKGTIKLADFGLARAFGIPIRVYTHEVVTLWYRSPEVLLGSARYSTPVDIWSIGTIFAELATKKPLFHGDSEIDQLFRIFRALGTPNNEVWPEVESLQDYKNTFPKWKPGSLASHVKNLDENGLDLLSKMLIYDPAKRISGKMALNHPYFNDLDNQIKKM
# Chain of Cyclin-dependent kinase 1/cyclin B1 (P14635 whole entry, further chain, the tested form may be a part): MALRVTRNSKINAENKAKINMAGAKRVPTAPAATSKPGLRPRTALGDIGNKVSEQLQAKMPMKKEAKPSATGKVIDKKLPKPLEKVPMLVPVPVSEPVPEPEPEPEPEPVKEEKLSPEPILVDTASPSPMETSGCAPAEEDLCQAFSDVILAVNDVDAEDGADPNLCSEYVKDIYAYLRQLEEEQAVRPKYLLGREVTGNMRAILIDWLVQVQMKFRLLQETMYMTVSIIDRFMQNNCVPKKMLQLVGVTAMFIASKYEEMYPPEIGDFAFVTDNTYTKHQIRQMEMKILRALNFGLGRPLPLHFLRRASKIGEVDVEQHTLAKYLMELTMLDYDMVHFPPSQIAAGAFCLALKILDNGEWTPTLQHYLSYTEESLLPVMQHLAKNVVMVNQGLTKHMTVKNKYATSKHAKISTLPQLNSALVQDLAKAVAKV
# Chain of CDK6/cyclin D3 (P30281 whole entry, the tested form may be a part): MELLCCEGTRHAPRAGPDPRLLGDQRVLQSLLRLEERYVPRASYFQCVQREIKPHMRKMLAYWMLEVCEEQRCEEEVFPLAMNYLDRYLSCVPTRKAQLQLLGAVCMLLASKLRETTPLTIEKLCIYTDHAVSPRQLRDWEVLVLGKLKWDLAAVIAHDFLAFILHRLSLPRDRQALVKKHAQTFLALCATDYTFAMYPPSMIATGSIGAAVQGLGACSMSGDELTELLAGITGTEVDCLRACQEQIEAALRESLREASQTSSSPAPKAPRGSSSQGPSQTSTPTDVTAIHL
# Chain of CDK6/cyclin D3 (Q00534 whole entry, the tested form may be a part): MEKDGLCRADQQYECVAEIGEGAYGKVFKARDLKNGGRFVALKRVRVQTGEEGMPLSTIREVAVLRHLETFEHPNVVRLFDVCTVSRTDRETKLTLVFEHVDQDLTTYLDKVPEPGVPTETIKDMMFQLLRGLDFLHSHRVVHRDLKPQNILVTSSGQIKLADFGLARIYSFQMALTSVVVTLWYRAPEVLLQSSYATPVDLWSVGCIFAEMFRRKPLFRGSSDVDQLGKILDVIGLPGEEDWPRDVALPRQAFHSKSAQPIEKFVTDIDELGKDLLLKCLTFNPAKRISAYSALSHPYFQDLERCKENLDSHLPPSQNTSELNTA
# Chain of Cyclin-dependent kinase 4/cyclin D1 (P11802 whole entry, the tested form may be a part): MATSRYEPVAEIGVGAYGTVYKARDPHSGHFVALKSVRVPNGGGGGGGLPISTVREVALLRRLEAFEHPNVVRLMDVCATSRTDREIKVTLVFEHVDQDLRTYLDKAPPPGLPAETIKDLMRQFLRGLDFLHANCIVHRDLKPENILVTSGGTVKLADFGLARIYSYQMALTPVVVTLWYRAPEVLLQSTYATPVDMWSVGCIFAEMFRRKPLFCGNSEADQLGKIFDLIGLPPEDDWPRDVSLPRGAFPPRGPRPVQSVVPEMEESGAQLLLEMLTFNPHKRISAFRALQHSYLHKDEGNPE
# Chain of Cyclin-dependent kinase 4/cyclin D1 (P24385 whole entry, further chain, the tested form may be a part): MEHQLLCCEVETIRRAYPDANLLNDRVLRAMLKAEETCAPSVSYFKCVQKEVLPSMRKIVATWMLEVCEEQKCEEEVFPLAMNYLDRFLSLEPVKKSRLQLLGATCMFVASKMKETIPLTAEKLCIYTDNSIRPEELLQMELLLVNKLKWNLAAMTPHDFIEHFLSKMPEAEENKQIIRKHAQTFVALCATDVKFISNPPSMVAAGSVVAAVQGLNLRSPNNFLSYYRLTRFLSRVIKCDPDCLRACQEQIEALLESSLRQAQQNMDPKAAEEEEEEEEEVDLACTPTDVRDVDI
# Chain of CDK7/Cyclin H/MNAT1 (P51946 whole entry): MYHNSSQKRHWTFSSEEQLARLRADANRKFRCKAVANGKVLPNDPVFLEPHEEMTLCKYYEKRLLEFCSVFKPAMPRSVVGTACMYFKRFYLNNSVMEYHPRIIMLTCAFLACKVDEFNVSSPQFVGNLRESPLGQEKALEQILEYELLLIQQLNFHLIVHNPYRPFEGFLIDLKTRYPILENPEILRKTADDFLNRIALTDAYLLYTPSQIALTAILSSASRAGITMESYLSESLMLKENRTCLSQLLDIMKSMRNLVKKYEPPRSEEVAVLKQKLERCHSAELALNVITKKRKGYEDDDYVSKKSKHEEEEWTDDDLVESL
# Chain of CDK7/Cyclin H/MNAT1 (P50613 whole entry): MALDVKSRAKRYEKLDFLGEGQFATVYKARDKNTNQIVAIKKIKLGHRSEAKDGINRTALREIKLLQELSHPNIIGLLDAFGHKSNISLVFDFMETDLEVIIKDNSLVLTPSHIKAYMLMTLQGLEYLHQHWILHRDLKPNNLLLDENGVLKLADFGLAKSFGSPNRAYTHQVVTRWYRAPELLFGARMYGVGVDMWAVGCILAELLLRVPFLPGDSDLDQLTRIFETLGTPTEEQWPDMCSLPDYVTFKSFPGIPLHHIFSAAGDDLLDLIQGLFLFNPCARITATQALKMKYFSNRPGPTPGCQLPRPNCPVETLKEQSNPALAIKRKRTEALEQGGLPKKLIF
# Chain of CDK7/Cyclin H/MNAT1 (P51948 whole entry, further chain): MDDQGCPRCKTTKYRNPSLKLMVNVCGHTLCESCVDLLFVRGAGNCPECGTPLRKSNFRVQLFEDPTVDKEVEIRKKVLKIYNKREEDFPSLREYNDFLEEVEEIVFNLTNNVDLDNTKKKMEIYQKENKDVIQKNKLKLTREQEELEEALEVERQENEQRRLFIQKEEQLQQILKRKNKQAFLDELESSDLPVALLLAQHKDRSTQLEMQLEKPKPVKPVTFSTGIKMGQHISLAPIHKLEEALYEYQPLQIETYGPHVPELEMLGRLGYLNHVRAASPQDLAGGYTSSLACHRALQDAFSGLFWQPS
Activity [1],Activity [2],inhibition [3],inhibition [4],inhibition [5] [%],inhibition [6] [%],Ki (CDK2/Cyclin A2) [µM],Ki [7] [µM],Ki [8] [µM],Ki (CDK6/cyclin D3) [µM],Ki (CDK9/cyclin T1) [µM],Ki [9] [µM],Ki (CDK7/Cyclin H/MNAT1) [µM],GI50 (MV4-11) [µM],Activity [14],inhibition [15],Compound,Activity (MOLM-13 [10]) [%],Activity (MOLM-13 [11]) [%],Activity (MOLM-13 [12]) [%],Activity (MOLM-13 [13]) [%],other results
Active,Active,Active,Active,95,98,0.27,2.61,> 5,3.01,1,1,> 5,2.55,Active,Active,NS(=O)(=O)c1cccc(Nc2ncc3c(n2)CCCC3)c1,10.05,3.43,18.34,6.16,inhibition [16]: Active; inhibition [17]: Dose-dependent effect; inhibition [18]: Active; inhibition [19]: inactive; Activity (MOLM-13 (Homo sapiens)): Active
Active,Active,Active,Active,72,87,3.32,2.36,> 5,> 5,> 5,> 5,> 5,3.29,Active,Active,Cc1cccc(Nc2ncc3c(n2)CCCC3)c1,8.31,2.68,30.11,7.92,inhibition [16]: Active; inhibition [17]: Dose-dependent effect; inhibition [18]: Active; inhibition [19]: inactive; Activity (MOLM-13 (Homo sapiens)): Active
